Reference: ChEMBL document CHEMBL4118203, “Optimized synthesis and antiproliferative activity of desTHPdactylolides” (Bioorg Med Chem, 2018)

Key:
[1] = Antiproliferative activity against human PC3/DTX cells after 3 days by WST-1 assay; type: functional, cell-based; details: 72 h
Method in brief: (§1)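 Docetaxel-resistant lines were derived from DU145 or PC-3 over one year by stepwise-increasing docetaxel, starting at the parental IC50. Cells were kept continuously in docetaxel, with medium changed every 2–3 days. For the assay, cells were plated at 3,200/well and treated with a dose range for 3 days against DMSO vehicle. WST-1 was added for 3 h at 37 °C and absorbance read at 430 nm. IC50 is the mean of at least triplicates.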

[2] = Resistance index, ratio of IC50 for human PC3/DTX cells to IC50 for docetaxel-sensitive human PC3 cells; type: functional
[3] = Antiproliferative activity against human DU145/DTX cells after 3 days by WST-1 assay; type: functional, cell-based; details: DU-145, 72 h; method in brief: as §1
DU-145 = assay: Antiproliferative activity against docetaxel-sensitive human DU145 cells after 3 days by WST-1 assay; type: functional, cell-based; details: DU-145, 72 h
Method in brief: (§2)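 Cells grown at 37 °C, 5% CO2: PC-3 and LNCaP in RPMI-1640, DU145 in EMEM, each with 10% FBS and 1% penicillin/streptomycin. Plated at 3,200 cells/well and exposed to a range of doses for 3 days, with DMSO vehicle control. WST-1 reagent was then added for 3 h at 37 °C and absorbance read at 430 nm. IC50 is the mean of at least triplicate runs.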

LNCaP = assay: Antiproliferative activity against docetaxel-sensitive human LNCAP cells after 3 days by WST-1 assay; type: functional, cell-based; details: 72 h; method in brief: as §2
[4] = Resistance index, ratio of IC50 for human DU145/DTX cells to IC50 for docetaxel-sensitive human DU145 cells; type: functional
PC-3 [5] = assay: Antiproliferative activity against docetaxel-sensitive human PC3 cells after 3 days by WST-1 assay; type: functional, cell-based; details: PC-3, 72 h; method in brief: as §2
PC-3 [6] = assay: Antiproliferative activity against human PC3 cells after 72 hrs by methylene blue staining based assay; type: functional, cell-based; details: PC-3, 72 h

Row | SMILES | IC50 (DU-145) | IC50 (LNCaP) | IC50 (PC-3 [5]) | IC50 (PC-3 [6]) | IC50 [1] | Ratio IC50 [2] | IC50 [3] | Ratio IC50 [4]
1 | C/C1=C/C=C/C(=O)O[C@@H](CO)C/C(C)=C/COCC/C=C/C(=O)C1 | > 30 µM | > 30 µM | > 30 µM | – | > 30 µM | – | > 30 µM | –
2 | C/C1=C/C=C/C(=O)O[C@H](CO)C/C(C)=C/COCC/C=C/C(=O)C1 | 17.8 µM | 19.3 µM | 16.1 µM | 3.05 µM | 14.4 µM | 0.9 | 14.1 µM | 0.8
3 | C=C1C[C@H]2C/C=C/C(=O)C/C(C)=C\C=C\C(=O)OC(C=O)C/C(C)=C/[C@@H](C1)O2 (stereo not given in full) | – | – | – | 0.75 µM | – | – | – | –

Continued by falling IC50 (DU-145), values first:

Row | IC50 (DU-145) | IC50 (LNCaP) | IC50 (PC-3 [5]) | IC50 (PC-3 [6]) | SMILES | IC50 [1] | Ratio IC50 [2] | IC50 [3] | Ratio IC50 [4]
4 | 11.6 µM | 13.5 µM | 11.9 µM | 4.02 µM | C/C1=C/C=C/C(=O)O[C@H](C=O)C/C(C)=C/COCC/C=C/C(=O)C1 | 15.4 µM | 1.3 | 15.3 µM | 1.3
5 | 9.21 µM | 8.27 µM | 7.66 µM | – | COc1ccc(COC[C@@H]2C/C(C)=C/COCC/C=C/C(=O)C/C(C)=C\C=C\C(=O)O2)cc1 | > 20 µM | >2.6 | > 20 µM | >2.2
6 | 5.41 µM | 3.22 µM | 5.27 µM | – | C/C1=C/C=C/C(=O)O[C@@H](C=O)C/C(C)=C/COCC/C=C/C(=O)C1 | 4.41 µM | 0.8 | 8.03 µM | 1.5
7 | 3.16 µM | 2.85 µM | 6.31 µM | – | COc1ccc(COC[C@H]2C/C(C)=C/COCC/C=C/C(=O)C/C(C)=C\C=C\C(=O)O2)cc1 | 3.77 µM | 0.6 | 3.2 µM | 1
8 | 0.0012 µM | 0.0002 µM | 0.0019 µM | – | CC(=O)O[C@@]12CO[C@@H]1C[C@H](O)[C@@]1(C)C(=O)[C@H](O)C3=C(C)[C@@H](OC(=O)[C@H](O)[C@@H](NC(=O)OC(C)(C)C)c4ccccc4)C[C@@](O)([C@@H](OC(=O)c4ccccc4)[C@H]21)C3(C)C [DOCETAXEL ANHYDROUS] | 2.34 µM | 1232 | 8.58 µM | 7150
